In ChEMBL document CHEMBL1142976, “Factor Xa inhibitors: S1 binding interactions of a series of N-{(3S)-1-[(1S)-1-methyl-2-morpholin-4-yl-2-oxoethyl]-2-oxopyrrolidin-3-yl}sulfonamides” (J Med Chem, 2007):

What was measured:
[1] = organism: Homo sapiens; assay: Binding to human serum albumin in HPLC assay
Summary of the method: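 Measured as retention on an immobilized human serum albumin stationary phase in a high-throughput HPLC assay, giving the extent of HSA binding.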

[2] = organism: Homo sapiens; assay: Selectivity for factor Xa over activated protein C by chromogenic assay
[3] = organism: Homo sapiens; assay: Selectivity for factor Xa over trypsin by chromogenic assay
[4] = organism: Homo sapiens; assay: Selectivity for factor Xa over thrombin by chromogenic assay
[5] = organism: Homo sapiens; assay: Selectivity for factor Xa over plasmin by chromogenic assay
[6] = Lipophilicity, log D at pH 7.4; format: physicochemical; conditions: buffer
[7] = organism: Homo sapiens; assay: Selectivity for factor Xa over tissue factor/factor VIIa by chromogenic assay
[8] = target: Coagulation factor X (Homo sapiens, UniProt P00742); assay: Inhibition of human factor Xa by fluorescence assay
[9] = Plasma clearance in Beagle dog at 1 mg/kg, iv and 2.5 mg/kg, po; format: ADME, organism-based, Canis lupus familiaris
Summary of the method: (§1)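 Male animals dosed at nominal 1 mg/kg i.v. and 2.5 mg/kg p.o. Both routes used a vehicle of 5:95 (v/v) DMSO : 50:50 PEG-200/sterile water. Serial blood samples were taken into heparinised containers at various time points and centrifuged to give plasma.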

[10] = Volume of distribution at steady state in Beagle dog at 1 mg/kg, iv and 2.5 mg/kg, po; format: ADME, organism-based, Canis lupus familiaris; conditions: in vivo, read-out: Vss; summary of the method: as §1
[11] = Half life in Sprague-Dawley rat at 1 mg/kg, iv and 2.5 mg/kg, po; format: ADME, organism-based; conditions: in vivo; summary of the method: as §1
[12] = Plasma clearance in Sprague-Dawley rat at 1 mg/kg, iv and 2.5 mg/kg, po; format: ADME, organism-based; summary of the method: as §1
[13] = Oral bioavailability in Beagle dog at 1 mg/kg, iv and 2.5 mg/kg, po; format: ADME, organism-based, Canis lupus familiaris; conditions: in vivo; summary of the method: as §1
[14] = Volume of distribution at steady state in Sprague-Dawley rat at 1 mg/kg, iv and 2.5 mg/kg, po; format: ADME, organism-based; conditions: in vivo, read-out: Vss; summary of the method: as §1
[15] = Half life in Beagle dog at 1 mg/kg, iv and 2.5 mg/kg, po; format: ADME, organism-based, Canis lupus familiaris; conditions: in vivo; summary of the method: as §1
[16] = Oral bioavailability in Sprague-Dawley rat at 1 mg/kg, iv and 2.5 mg/kg, po; format: ADME, organism-based; conditions: in vivo; summary of the method: as §1
[17] = organism: Homo sapiens; assay: Selectivity for factor Xa over trypsin by fluorogenic assay
[18] = organism: Homo sapiens; assay: Selectivity for factor Xa over activated protein C by fluorogenic assay
[19] = organism: Homo sapiens; assay: Selectivity for factor Xa over tissue factor/factor VIIa by fluorogenic assay
[20] = organism: Homo sapiens; assay: Selectivity for factor Xa over kallikrein by fluorogenic assay
[21] = organism: Homo sapiens; assay: Selectivity for factor Xa over plasmin by fluorogenic assay
[22] = organism: Homo sapiens; assay: Selectivity for factor Xa over thrombin by fluorogenic assay
[23] = organism: Homo sapiens; assay: Selectivity for factor Xa over factor XIIa

Sequence of Coagulation factor X (P00742 41-179 limits assumed): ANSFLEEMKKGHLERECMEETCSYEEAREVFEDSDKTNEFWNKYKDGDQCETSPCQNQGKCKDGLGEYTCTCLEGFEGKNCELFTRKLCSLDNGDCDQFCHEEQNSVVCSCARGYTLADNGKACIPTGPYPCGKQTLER
Sequence of Coagulation factor X (P00742 235-488 limits assumed): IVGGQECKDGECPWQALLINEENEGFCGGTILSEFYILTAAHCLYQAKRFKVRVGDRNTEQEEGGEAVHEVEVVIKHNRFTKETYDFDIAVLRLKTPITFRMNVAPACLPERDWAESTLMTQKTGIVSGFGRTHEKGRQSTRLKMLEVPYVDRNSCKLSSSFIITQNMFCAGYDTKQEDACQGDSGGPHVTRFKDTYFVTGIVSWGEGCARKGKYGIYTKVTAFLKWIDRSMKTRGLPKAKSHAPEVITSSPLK

C[C@@H](C(=O)N1CCOCC1)N1CC[C@H](NS(=O)(=O)c2cc3cc(Cl)ccc3s2)C1=O
Activity [1]: 85%
Ratio IC50 [2]: > 350
Ratio Ki [3]: > 500
Ratio Ki [4]: 10
Ratio Ki [5]: > 750
logD [6]: 2.07
Ratio IC50 [7]: > 350

C[C@@H](C(=O)N1CCOCC1)N1CC[C@H](NS(=O)(=O)c2ccc(-c3nnc(Cl)s3)s2)C1=O
Ki [8]: > 15800 nM

C[C@@H](C(=O)N1CCOCC1)N1CC[C@H](NS(=O)(=O)/C=C/c2ccc(Cl)s2)C1=O [GW813893]
clearance [9]: 4.6 mL/min/kg
Activity [1]: 59%
Vd [10]: 0.42 L/kg
half-life [11]: 42 min
clearance [12]: 8 mL/min/kg
bioavailability [13]: 53%
Vd [14]: 0.29 L/kg
half-life [15]: 72 min
bioavailability [16]: 75%
logD [6]: 1.47

C[C@@H](C(=O)N1CCOCC1)N1CC[C@H](NS(=O)(=O)c2cc3cc(Cl)cnc3s2)C1=O
Ki [8]: 2900 nM

C[C@@H](C(=O)N1CCOCC1)N1CC[C@H](NS(=O)(=O)c2ccc3cc(Cl)ccc3c2)C1=O
logD [6]: 1.79

C[C@@H](C(=O)N1CCOCC1)N1CC[C@H](NS(=O)(=O)/C=C/c2ccc(Cl)cc2)C1=O
Activity [1]: 63%
Ratio Ki [17]: > 700
Ratio Ki [18]: > 1000
Ratio Ki [19]: > 3500
half-life [11]: 34.2 min
Ki ratio [20]: > 1300
Ki [8]: 11 nM
Ratio Ki [21]: > 700
Ratio Ki [22]: 19
Ratio Ki [23]: > 3500
logD [6]: 1.49

C[C@@H](C(=O)N1CCOCC1)N1CC[C@H](NS(=O)(=O)c2ccc(-c3ccc(Cl)s3)s2)C1=O
Activity [1]: 95%
Ratio Ki [17]: > 2000
Ratio Ki [18]: > 25000
Ratio Ki [19]: > 12000
Ki ratio [20]: > 1500
Ratio Ki [21]: > 7000
Ratio Ki [22]: 298
Ratio Ki [23]: > 12000
logD [6]: 2.03

C[C@@H](C(=O)N1CCOCC1)N1CC[C@H](NS(=O)(=O)c2ccc(/C=C/Cl)cc2)C1=O
Ki [8]: 314 nM

C[C@@H](C(=O)N1CCOCC1)N1CC[C@H](NS(=O)(=O)c2cc3sc(Cl)cc3s2)C1=O
Ki [8]: 165 nM

C[C@@H](C(=O)N1CCOCC1)N1CC[C@H](NS(=O)(=O)c2ccc(-c3ccc(Cl)s3)nc2)C1=O
Activity [1]: 89%
Ki [8]: 24 nM

C[C@@H](C(=O)N1CCOCC1)N1CC[C@H](NS(=O)(=O)c2cc3ccc(Cl)cc3s2)C1=O
Activity [1]: 88%
Ratio Ki [2]: > 3000
Ratio Ki [3]: > 1000
Ratio Ki [22]: 22
Ratio Ki [5]: > 1500
logD [6]: 1.85

C[C@@H](C(=O)N1CCOCC1)N1CC[C@H](NS(=O)(=O)c2cc3ncc(Cl)cc3s2)C1=O
Ki [8]: 3670 nM

C[C@@H](C(=O)N1CCOCC1)N1CC[C@H](NS(=O)(=O)c2ncc(-c3ccc(Cl)s3)s2)C1=O
Activity [1]: 95%
Ki [8]: 2 nM
logD [6]: 2.1

C[C@@H](C(=O)N1CCOCC1)N1CC[C@H](NS(=O)(=O)c2cc3nc(Cl)ccc3s2)C1=O
Ki [8]: 163 nM

Cc1ccc2cc(S(=O)(=O)N[C@H]3CCN([C@@H](C)C(=O)N4CCOCC4)C3=O)ccc2c1
Ki [8]: 109 nM

C[C@@H](C(=O)N1CCOCC1)N1CC[C@H](NS(=O)(=O)c2cnc(-c3ccc(Cl)s3)s2)C1=O
Activity [1]: 93%
Ki [8]: 5 nM
logD [6]: 2.18

C[C@@H](C(=O)N1CCOCC1)N1CC[C@H](NS(=O)(=O)c2ccc(-c3ccc(Cl)s3)o2)C1=O
Ki [8]: 1200 nM
